Assay [1] has as its system β2AR. The conditions noted are these: cited from earlier work.
Assay [2] relates to HASM cells. The assay can be described thus: Magnetic twisting cytometry, HASM cell stiffness. As to conditions: 10 μM ISO. It is filed as cell-based, human. Put shortly:
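Magnetic twisting cytometry: integrin-anchored beads on serum-deprived, post-confluent HASM cells from nonasthma donors, plated at 30,000 cells/cm² on collagen I and kept serum-free for 24 h. Cells were pretreated ± 1 μM test compound for 30 min. […] Stiffness was normalized to each cell's baseline; linear mixed-effect model on log data; 463 to 473 cells.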

The structures appear in SMILES notation.

As to `Nc1nc(Nc2ccccc2)nc2ccc(Br)cc12` [AS408], the “allosteric modulator activity at the β2AR” value in assay [1] is “NAM for both ISO-mediated cAMP production and β-arrestin recruitment”. Consider `CC(C)NCC(O)c1ccc(O)c(O)c1` (centres unmarked) [ISO, isoproterenol], for which the “time to peak relaxation” value in assay [2] was in the range of 4 to 5 min.
